From ChEMBL document CHEMBL1155016, “Locking the two ends of tetrapeptidic HTLV-I protease inhibitors inside the enzyme” (Bioorg Med Chem, 2008)
Starred links: 1 amine or outer side, 2 acyl side, 3 side chain; linkers in the order of their positions; H or OH if unused. Non-standard residues stand in square brackets, D forms with d. Residues, ends and D or L forms follow the SMILES beside them. X1 = O=C([C@@H](O)[C@H](Cc1ccccc1)N[*:1])[*:2]; Thz(5,5-Me2) = CC1(C)SCN[C@@H]1C(=O)O; Phg = N[C@H](C(=O)O)c1ccccc1; Tle = CC(C)(C)[C@H](N)C(=O)O

Legend:
[1] = target: Protease (Human immunodeficiency virus 1) (UniProt Q9YQ12); assay: Inhibition of HIV1 protease at 50 nM
[2] = target: Protease (Human T-cell leukemia virus type I, UniProt Q82134, L40I); assay: Inhibition of HTLV1 protease L40I mutant
In short: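 HTLV-I protease carrying the L40I substitution, which blocks autolysis and stabilises the enzyme; run by the group's earlier reported protocol; potency given as IC50 in nM.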

Chain of Protease (Human immunodeficiency virus 1) (Q9YQ12 as listed by the source): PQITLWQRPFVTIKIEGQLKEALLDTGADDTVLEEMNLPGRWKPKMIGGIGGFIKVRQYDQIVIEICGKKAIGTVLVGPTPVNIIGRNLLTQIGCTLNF
Chain of Protease (Q82134 entry or part of it L40I): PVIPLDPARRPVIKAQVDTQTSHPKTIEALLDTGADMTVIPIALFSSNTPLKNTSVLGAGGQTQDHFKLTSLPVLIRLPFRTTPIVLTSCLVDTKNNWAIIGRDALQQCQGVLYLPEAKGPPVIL

Structure (SMILES) | inhibition [1] | IC50 [2]
CCC(=O)N[C@H](C(=O)N[C@H](C(=O)N[C@@H](Cc1ccccc1)[C@H](O)C(=O)N1CSC(C)(C)[C@H]1C(=O)NC(C)C(C)(C)C)C(C)(C)C)c1ccccc1 (stereo partly drawn) | > 98% | 0.103 µM
CCCC(=O)N[C@H](C(=O)N[C@H](C(=O)N[C@@H](Cc1ccccc1)[C@H](O)C(=O)N1CSC(C)(C)[C@H]1C(=O)NCCC(C)C)C(C)(C)C)c1ccccc1 | > 98% | 0.095 µM
CC(C)CNC(=O)[C@H]1N(C(=O)[C@@H](O)[C@H](Cc2ccccc2)NC(=O)[C@@H](NC(=O)[C@@H](NC(=O)C(C)(C)C)c2ccccc2)C(C)(C)C)CSC1(C)C | > 98% | 0.083 µM
CC(C)CC(=O)N[C@H](C(=O)N[C@H](C(=O)N[C@@H](Cc1ccccc1)[C@H](O)C(=O)N1CSC(C)(C)[C@H]1C(=O)NC(C)C(C)(C)C)C(C)(C)C)c1ccccc1 (stereo partly drawn) | > 98% | 0.084 µM
CC(C)CC(=O)N[C@H](C(=O)N[C@H](C(=O)N[C@@H](Cc1ccccc1)[C@H](O)C(=O)N1CSC(C)(C)[C@H]1C(=O)NCC1CC1)C(C)(C)C)c1ccccc1 | > 98% | 0.132 µM
CC(=O)N[C@H](C(=O)N[C@H](C(=O)N[C@@H](Cc1ccccc1)[C@H](O)C(=O)N1CSC(C)(C)[C@H]1C(=O)NCC(C)C)C(C)(C)C)c1ccccc1 | > 98% | 0.107 µM
CC(NC(=O)[C@H]1N(C(=O)[C@@H](O)[C@H](Cc2ccccc2)NC(=O)[C@@H](NC(=O)[C@@H](NC(=O)C(C)(C)C)c2ccccc2)C(C)(C)C)CSC1(C)C)C(C)(C)C (stereo partly drawn) | > 98% | 0.097 µM
CC(C)C(=O)N[C@H](C(=O)N[C@H](C(=O)N[C@@H](Cc1ccccc1)[C@H](O)C(=O)N1CSC(C)(C)[C@H]1C(=O)NC(C)C(C)(C)C)C(C)(C)C)c1ccccc1 (stereo partly drawn) | > 98% | 0.084 µM
CCCC(=O)N[C@H](C(=O)N[C@H](C(=O)N[C@@H](Cc1ccccc1)[C@H](O)C(=O)N1CSC(C)(C)[C@H]1C(=O)NCC1CC1)C(C)(C)C)c1ccccc1 | > 98% | 0.113 µM
CC(C)C(C)NC(=O)[C@H]1N(C(=O)[C@@H](O)[C@H](Cc2ccccc2)NC(=O)[C@@H](NC(=O)[C@@H](N)c2ccccc2)C(C)(C)C)CSC1(C)C (stereo partly drawn) | > 98% | 0.354 µM
CC(C)CNC(=O)[C@H]1N(C(=O)[C@@H](O)[C@H](Cc2ccccc2)NC(=O)[C@@H](NC(=O)[C@@H](NC(=O)C2CC2)c2ccccc2)C(C)(C)C)CSC1(C)C | > 98% | 0.097 µM
CC(NC(=O)[C@H]1N(C(=O)[C@@H](O)[C@H](Cc2ccccc2)NC(=O)[C@@H](NC(=O)[C@@H](NC(=O)C2CC2)c2ccccc2)C(C)(C)C)CSC1(C)C)C(C)(C)C (stereo partly drawn) | > 98% | 0.085 µM
CCC(=O)N[C@H](C(=O)N[C@H](C(=O)N[C@@H](Cc1ccccc1)[C@H](O)C(=O)N1CSC(C)(C)[C@H]1C(=O)NCC1CC1)C(C)(C)C)c1ccccc1 | > 98% | 0.145 µM
CCCC(=O)N[C@H](C(=O)N[C@H](C(=O)N[C@@H](Cc1ccccc1)[C@H](O)C(=O)N1CSC(C)(C)[C@H]1C(=O)NC(C)C(C)(C)C)C(C)(C)C)c1ccccc1 (stereo partly drawn) | > 98% | 0.094 µM
CC(C)C(=O)N[C@H](C(=O)N[C@H](C(=O)N[C@@H](Cc1ccccc1)[C@H](O)C(=O)N1CSC(C)(C)[C@H]1C(=O)NC(C)C(C)C)C(C)(C)C)c1ccccc1 (stereo partly drawn) | > 98% | 0.122 µM
CCCC(=O)N[C@H](C(=O)N[C@H](C(=O)N[C@@H](Cc1ccccc1)[C@H](O)C(=O)N1CSC(C)(C)[C@H]1C(=O)NCC(C)(C)C)C(C)(C)C)c1ccccc1 | > 98% | 0.074 µM
CC(C)CCNC(=O)[C@H]1N(C(=O)[C@@H](O)[C@H](Cc2ccccc2)NC(=O)[C@@H](NC(=O)[C@@H](N)c2ccccc2)C(C)(C)C)CSC1(C)C | > 98% | 0.372 µM
CC(C)C(C)NC(=O)[C@H]1N(C(=O)[C@@H](O)[C@H](Cc2ccccc2)NC(=O)[C@@H](NC(=O)[C@@H](NC(=O)C2CC2)c2ccccc2)C(C)(C)C)CSC1(C)C (stereo partly drawn) | > 98% | 0.09 µM
CC(C)C(=O)N[C@H](C(=O)N[C@H](C(=O)N[C@@H](Cc1ccccc1)[C@H](O)C(=O)N1CSC(C)(C)[C@H]1C(=O)NCC(C)(C)C)C(C)(C)C)c1ccccc1 | > 98% | 0.078 µM
CCC(=O)N[C@H](C(=O)N[C@H](C(=O)N[C@@H](Cc1ccccc1)[C@H](O)C(=O)N1CSC(C)(C)[C@H]1C(=O)NCC(C)C)C(C)(C)C)c1ccccc1 | > 98% | 0.105 µM
C=CCCC(=O)N[C@H](C(=O)N[C@H](C(=O)N[C@@H](Cc1ccccc1)[C@H](O)C(=O)N1CSC(C)(C)[C@H]1C(=O)NC(C)C(C)C)C(C)(C)C)c1ccccc1 (stereo partly drawn) | > 98% | 0.087 µM
CSCC[C@H](NC(=O)[C@@H](NC(=O)[C@@H]1CCCN1C(=O)[C@@H](O)[C@H](Cc1ccccc1)NC(=O)[C@@H](NC(=O)[C@H](CCC(N)=O)NC(=O)[C@@H]1CCCN1)C(C)C)C(C)C)C(=O)N[C@@H](Cc1cnc[nH]1)C(=O)O | > 98% | 0.159 µM

Structure (SMILES) | inhibition [1] | IC50 [2]
CC[C@H](C)[C@H](NC(=O)[C@H]1N(C(=O)[C@@H](O)[C@H](Cc2ccccc2)NC(=O)[C@@H](NC(=O)[C@@H](NC(C)=O)c2ccccc2)C(C)(C)C)CSC1(C)C)C(N)=O (Ac-[Phg][Tle][X1][Thz(5,5-Me2)]I-NH2) | > 98% | 0.144 µM
CC[C@H](C)[C@H](NC(C)=O)C(=O)N[C@H](C(=O)N[C@@H](Cc1ccccc1)[C@H](O)C(=O)N1CSC(C)(C)[C@H]1C(=O)N[C@H](C(=O)N[C@@H](CCSC)C(N)=O)[C@@H](C)CC)[C@@H](C)CC (Ac-II[X1][Thz(5,5-Me2)]IM-NH2) | > 98% | 0.088 µM
CC(C)CC(=O)N[C@H](C(=O)N[C@H](C(=O)N[C@@H](Cc1ccccc1)[C@H](O)C(=O)N1CSC(C)(C)[C@H]1C(=O)NC(C)C(C)C)C(C)(C)C)c1ccccc1 (stereo partly drawn) | > 98% | 0.107 µM
CC(C)C(=O)N[C@H](C(=O)N[C@H](C(=O)N[C@@H](Cc1ccccc1)[C@H](O)C(=O)N1CSC(C)(C)[C@H]1C(=O)NCC1CC1)C(C)(C)C)c1ccccc1 | > 98% | 0.134 µM
CC(C)(C)CNC(=O)[C@H]1N(C(=O)[C@@H](O)[C@H](Cc2ccccc2)NC(=O)[C@@H](NC(=O)[C@@H](NC(=O)C2CC2)c2ccccc2)C(C)(C)C)CSC1(C)C | > 98% | 0.086 µM
CCC(=O)N[C@H](C(=O)N[C@H](C(=O)N[C@@H](Cc1ccccc1)[C@H](O)C(=O)N1CSC(C)(C)[C@H]1C(=O)NC(C)C(C)C)C(C)(C)C)c1ccccc1 (stereo partly drawn) | > 98% | 0.129 µM
CC(C)CNC(=O)[C@H]1N(C(=O)[C@@H](O)[C@H](Cc2ccccc2)NC(=O)[C@@H](NC(=O)[C@@H](N)c2ccccc2)C(C)(C)C)CSC1(C)C | > 98% | 0.332 µM
CC(C)(C)CNC(=O)[C@H]1N(C(=O)[C@@H](O)[C@H](Cc2ccccc2)NC(=O)[C@@H](NC(=O)[C@@H](NC(=O)C(C)(C)C)c2ccccc2)C(C)(C)C)CSC1(C)C | > 98% | 0.097 µM
CC(=O)N[C@H](C(=O)N[C@H](C(=O)N[C@@H](Cc1ccccc1)[C@H](O)C(=O)N1CSC(C)(C)[C@H]1C(=O)NC(C)C(C)(C)C)C(C)(C)C)c1ccccc1 (stereo partly drawn) | > 98% | 0.106 µM
CC(NC(=O)[C@H]1N(C(=O)[C@@H](O)[C@H](Cc2ccccc2)NC(=O)[C@@H](NC(=O)[C@@H](N)c2ccccc2)C(C)(C)C)CSC1(C)C)C(C)(C)C (stereo partly drawn) | > 98% | 0.156 µM
CC(C)CNC(=O)[C@H]1N(C(=O)[C@@H](O)[C@H](Cc2ccccc2)NC(=O)[C@@H](NC(=O)[C@@H](NC(=O)CC(C)C)c2ccccc2)C(C)(C)C)CSC1(C)C | > 98% | 0.102 µM
CCC(=O)N[C@H](C(=O)N[C@H](C(=O)N[C@@H](Cc1ccccc1)[C@H](O)C(=O)N1CSC(C)(C)[C@H]1C(=O)NCC(C)(C)C)C(C)(C)C)c1ccccc1 | > 98% | 0.098 µM
CC(C)(C)[C@H](NC(=O)[C@@H](N)c1ccccc1)C(=O)N[C@@H](Cc1ccccc1)[C@H](O)C(=O)N1CSC(C)(C)[C@H]1C(=O)NCC1CC1 | > 98% | 0.928 µM
CC(C)CNC(=O)[C@H]1N(C(=O)[C@@H](O)[C@H](Cc2ccccc2)NC(=O)[C@@H](NC(=O)[C@@H](NC(=O)C(C)C)c2ccccc2)C(C)(C)C)CSC1(C)C | > 98% | 0.094 µM
CC(C)(C)CNC(=O)[C@H]1N(C(=O)[C@@H](O)[C@H](Cc2ccccc2)NC(=O)[C@@H](NC(=O)[C@@H](N)c2ccccc2)C(C)(C)C)CSC1(C)C | > 98% | 0.18 µM
CC(C)CC(=O)N[C@H](C(=O)N[C@H](C(=O)N[C@@H](Cc1ccccc1)[C@H](O)C(=O)N1CSC(C)(C)[C@H]1C(=O)NCC(C)(C)C)C(C)(C)C)c1ccccc1 | > 98% | 0.082 µM
CC(C)CCNC(=O)[C@H]1N(C(=O)[C@@H](O)[C@H](Cc2ccccc2)NC(=O)[C@@H](NC(=O)[C@@H](NC(=O)CC(C)C)c2ccccc2)C(C)(C)C)CSC1(C)C | > 98% | 0.107 µM
CCCC(=O)N[C@H](C(=O)N[C@H](C(=O)N[C@@H](Cc1ccccc1)[C@H](O)C(=O)N1CSC(C)(C)[C@H]1C(=O)NC(C)C(C)C)C(C)(C)C)c1ccccc1 (stereo partly drawn) | > 98% | 0.659 µM
CC(C)C(C)NC(=O)[C@H]1N(C(=O)[C@@H](O)[C@H](Cc2ccccc2)NC(=O)[C@@H](NC(=O)[C@@H](NC(=O)C(C)(C)C)c2ccccc2)C(C)(C)C)CSC1(C)C (stereo partly drawn) | > 98% | 0.133 µM
CC(=O)N[C@H](C(=O)N[C@H](C(=O)N[C@@H](Cc1ccccc1)[C@H](O)C(=O)N1CSC(C)(C)[C@H]1C(=O)NCC1CC1)C(C)(C)C)c1ccccc1 | > 98% | 0.146 µM
CC(=O)N[C@H](C(=O)N[C@H](C(=O)N[C@@H](Cc1ccccc1)[C@H](O)C(=O)N1CSC(C)(C)[C@H]1C(=O)NC(C)C(C)C)C(C)(C)C)c1ccccc1 (stereo partly drawn) | > 98% | 0.136 µM
CC(C)(C)C(=O)N[C@H](C(=O)N[C@H](C(=O)N[C@@H](Cc1ccccc1)[C@H](O)C(=O)N1CSC(C)(C)[C@H]1C(=O)NCC1CC1)C(C)(C)C)c1ccccc1 | > 98% | 0.187 µM
